# Compounds with a hit are over-represented: about 2.1% of the library has one in this group of screens.
# Runt-SMMHC FRET – Runt domain-CBFb-SMMHC interaction inhibition; Cerulean-Runt/Venus-CBFb-SMMHC FRET ratio 530/480, 1 h; Q01196+Q13951; inhibition, % at 20 µM; 220,000 compounds, 0.74% hits;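 active means mean inhibition across duplicate retests at 20 µM reaching about 50%, limit read from the data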;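 further: 0% = DMSO wells and 100% = wells with excess untagged CBFb-SMMHC; inhibitors lower the FRET ratio by blocking Runt binding to CBFb-SMMHC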
# Hck Nef HTS – human Hck-Nef kinase inhibition; Recombinant Hck-YEEI plus Nef, Z-Lyte FRET kinase assay; inhibition, % at 20 µM; 220,000 compounds, 0.68% hits; AID 463187;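 active means Hck-Nef kinase inhibition above about 50%, limit read from the data; inactive means inhibition below that limit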;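 further: 0% = DMSO with Hck plus Nef and 100% = Hck alone without Nef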
# pCIP destab – p/CIP protein destabilization | Q05BA5 | 290,000 compounds, 0.01% hits | AID 1984 | F442A p/CIP-EGFP cells, EGFP fluorescence, 16 h | decrease of EGFP signal, % at 10 µM;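 active means EGFP signal decrease of at least 30% at 10 µM or well 3 SD below plate mean, unless failing retest; inactive means the rest, including hits failing retest or dose response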
# Target sequence (Q05BA5 1-1403): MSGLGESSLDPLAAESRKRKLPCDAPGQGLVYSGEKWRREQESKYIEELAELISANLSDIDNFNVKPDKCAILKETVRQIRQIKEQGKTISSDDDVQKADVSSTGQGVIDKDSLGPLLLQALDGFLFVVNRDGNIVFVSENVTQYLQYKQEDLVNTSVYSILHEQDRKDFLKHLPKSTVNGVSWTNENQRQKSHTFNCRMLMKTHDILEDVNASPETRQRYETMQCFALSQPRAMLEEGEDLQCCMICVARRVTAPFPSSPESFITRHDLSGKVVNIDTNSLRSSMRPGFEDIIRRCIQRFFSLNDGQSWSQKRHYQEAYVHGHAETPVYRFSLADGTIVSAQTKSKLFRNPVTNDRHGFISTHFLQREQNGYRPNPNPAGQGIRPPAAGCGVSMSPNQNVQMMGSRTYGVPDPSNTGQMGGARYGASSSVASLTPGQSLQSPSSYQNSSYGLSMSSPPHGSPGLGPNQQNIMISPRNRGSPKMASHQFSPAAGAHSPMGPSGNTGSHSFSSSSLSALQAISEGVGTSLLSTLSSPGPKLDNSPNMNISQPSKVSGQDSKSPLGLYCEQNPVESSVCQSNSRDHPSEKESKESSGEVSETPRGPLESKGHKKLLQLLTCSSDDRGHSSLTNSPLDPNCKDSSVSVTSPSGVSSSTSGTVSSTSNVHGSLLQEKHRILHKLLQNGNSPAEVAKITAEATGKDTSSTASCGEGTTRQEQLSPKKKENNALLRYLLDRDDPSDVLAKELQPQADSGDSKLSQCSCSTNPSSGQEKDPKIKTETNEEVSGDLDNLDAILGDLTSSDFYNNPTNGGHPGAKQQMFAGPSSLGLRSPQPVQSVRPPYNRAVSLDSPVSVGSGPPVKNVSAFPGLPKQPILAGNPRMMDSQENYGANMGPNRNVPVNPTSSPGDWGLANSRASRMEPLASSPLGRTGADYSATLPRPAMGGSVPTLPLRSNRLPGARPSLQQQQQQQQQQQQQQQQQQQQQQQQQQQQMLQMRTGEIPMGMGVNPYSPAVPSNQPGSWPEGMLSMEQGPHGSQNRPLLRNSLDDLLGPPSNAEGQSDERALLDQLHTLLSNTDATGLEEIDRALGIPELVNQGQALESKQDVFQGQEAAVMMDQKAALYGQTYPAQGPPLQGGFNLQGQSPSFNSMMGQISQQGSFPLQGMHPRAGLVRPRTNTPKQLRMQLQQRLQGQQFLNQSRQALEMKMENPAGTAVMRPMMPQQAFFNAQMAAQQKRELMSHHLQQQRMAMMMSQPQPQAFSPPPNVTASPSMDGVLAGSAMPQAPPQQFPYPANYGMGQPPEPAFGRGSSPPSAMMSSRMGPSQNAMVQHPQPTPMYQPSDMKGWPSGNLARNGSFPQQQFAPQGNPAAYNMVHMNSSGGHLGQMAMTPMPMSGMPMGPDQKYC
# Runt-CBFb FRET – inhibitors of human RUNX1 Runt domain binding to CBFb; Q01196+Q13951; Cerulean-Runt/Venus-CBFb FRET ratio 530/480, 1 h; inhibition, % at 20 µM; 220,000 compounds, 0.46% hits; AID 1496;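 active means inhibition over about 50% at 20 µM in the single-dose screen, limit read from the data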;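 further: 0% = DMSO wells and 100% = excess unlabeled CBFb competitor control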
#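 Assay system: Cerulean-Runt domain fusion protein, energy donor; Signal: fluorescence energy transfer, 422 nm excitation, 530/480 nm emission; Timing: 1 h compound exposure, room temperature; Control set: unlabeled CBFb; Medium: Tris buffer pH 7.5 with salts and BSA; Compound: single test concentration of 20 µM, 1% DMSO final; Probe or stimulus: Venus-CBFb 100 nM.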
# RanGTP-Imp inh – disruptors of Ran-importin-beta complex formation – biochemical, FRET, CFP-Ran, YFP-importin-beta, homogeneous, primary screen. cell-free CFP-Ran/YFP-importin-beta FRET ratio. inhibition, % (test concentration not listed). 300,000 compounds, 1.1% hits;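 active means more than half of the replicate wells show a fall in the fluorescence ratio signal beyond about 16%, limit read from the data, passing the limit was not always enough; inconclusive means exactly half of the replicate wells pass the set limit; inactive means fewer than half of replicates pass the limit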;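 further: 0% = DMSO wells and 100% = Ran loaded with GDP instead of GTP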
# Pemphigus Ab inh – inhibitors of pemphigus antibody binding to human desmoglein-3; DSG3-coupled beads, scFv-anti-DSG3-GFP binding, flow cytometry; active compounds read low; binding (percent of control), % at 10 µM; 310,000 compounds, 0.48% hits;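 active means binding more than 3 SD below its plate's average and above zero; inconclusive means below that plate limit but binding exactly zero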;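 further: hits lower antibody fragment binding to DSG3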
# RUNX1 CBFb TR – inhibitors of human RUNX1 Runt domain binding to CBFb; shares compounds with Runt-CBFb FRET; TR-FRET RUNX1 Runt domain-CBFb binding; inhibition, % at 20 µM; 480 compounds, 20% hits; AID 1502; in the data active means inhibition above about 40%
# An asterisk follows results filed as active; ? = inconclusive; · = no result given; + = active, no number.
SMILES,Runt-SMMHC FRET,Hck Nef HTS,pCIP destab,Runt-CBFb FRET,RanGTP-Imp inh,Pemphigus Ab inh,RUNX1 CBFb TR
COCc1ccc(CN2CCCC(CO)(Cc3cccc(OC)c3)C2)o1 (configuration not stated),3,-4,3,0,-3,107,·
CCOC(=O)c1cc2c(c(-c3ccccc3)n1)[C@H](CCO)N(S(=O)(=O)C(C)(C)C)C2,·,·,·,·,·,102,·
CC(C)C(C)(C#N)NC(=O)CSc1nnc(-c2ccncc2)n1Cc1ccccc1 (configuration not stated),32,0,-1,56*,1,·,2
O=C(CSc1nnc(COc2ccc(Cl)cc2)o1)NC1CC2CCC1C2 (configuration not stated),·,·,-5,·,-2,93,·
Oc1ccc(O)c(Cc2nc3ccccc3s2)c1,10,10,-6,51*,1,101,43*
CC(C)Cn1c(N)c(C(=O)NCC2CCCO2)c2nc3ccccc3nc21 (configuration not stated),58*,53*,-19,52*,82*,106,31
Cn1c2ccccc2c2ccc3c(c21)C(=O)C=CC3=O,·,·,·,·,·,79,·
O=C(Nc1ccnn1C1CCN(Cc2cccc(F)c2F)CC1)C1CCCC1,·,·,-5,·,0,104,·
CCc1nnc(NS(=O)(=O)c2ccc(NC(=S)NC(=O)/C=C/c3ccccc3)cc2)s1,-3,5,6,-4,-3,94,·
CCC1(C)Cc2c(sc3[nH]c(=O)[nH]c(=O)c23)CS1 (configuration not stated),·,0,-8,57*,6,·,18
Cc1cc(C)n2nc3nc4c(cc3c2n1)CCCC4,·,16,-12,65*,5,104,63*
O=S(=O)(Nc1ccc(-c2nc3cccnc3s2)cc1)c1ccc(Cl)s1,·,9,-12,68*,?,102,30
O=C(NCc1ccccc1)C(c1ccccn1)N(C(=O)c1csnn1)c1ccccc1F (configuration not stated),·,·,-6,·,-9,90,·
CN(C(=O)c1cccc(NC(=O)Cc2ccc([N+](=O)[O-])cc2)c1)C1CCCCC1,·,·,·,·,·,98,·
COc1ccccc1Cn1c(=S)[nH]c2cc(C(=O)N3CCCC(C)C3)ccc2c1=O (configuration not stated),·,·,·,·,·,101,·
CC(C)(C)c1cc(C(=S)N2CCN(CCO)CC2)cc(C(C)(C)C)c1O,47,2,-2,52*,?,100,9
COc1ccc(CN2C(=O)/C(=C/c3ccc(-c4ccc(Cl)c(C(=O)O)c4)o3)SC2=S)cc1,-34,-17,-33,15,·,·,·
C=CCOC(=O)C1=C(C)N=c2s/c(=C3\C(=O)N(CC(=O)O)c4ccccc43)c(=O)n2C1c1ccc(OC)cc1 (configuration not stated),-35,49,7,53*,-4,100,29
CCCC(=O)N(c1ccc2oc(=O)sc2c1)S(=O)(=O)c1cccs1,32,3,-4,63*,·,106,10
CCOc1cc(-c2nc3ccccc3s2)ccc1O,117*,+,-16,55*,3,107,38
O=C(COc1ccccc1)NCC(=O)N1CCCC(C(F)(F)F)C1 (configuration not stated),·,·,·,·,·,102,·
CN(C)CCCNS(=O)(=O)c1ccc(N2CCC(c3ccc(Cl)cc3)=N2)cc1,93*,+,-10,57*,27*,·,-25
CC1CCCC(NC(=O)CCC(=O)NCc2ccccc2)C1C (configuration not stated),·,·,4,·,-3,113,·
COc1ccc2oc(C(=O)OCC(=O)Nc3ccc(C(=O)N(C)C)cc3)c(C)c2c1,·,·,2,·,2,106,·
C/C=C\C=C/C(=O)Nc1cccc(C2=NOC3(C2)C[C@@H](C(N)=O)N(C(=O)/C=C/CC)C3)c1 (some centres not stated),2,-1,-14,5,?,100,·
SMILES,Runt-SMMHC FRET,Hck Nef HTS,pCIP destab,Runt-CBFb FRET,RanGTP-Imp inh,Pemphigus Ab inh,RUNX1 CBFb TR
Cc1ccc(C2OC34CCCCCC3C(C#N)(C(=N)O4)C2(C#N)C#N)cc1 (configuration not stated),99*,-1,8,52*,34*,100,30
CN(C)c1nc(SCC(=O)Nc2ccccc2)nc(N2CCOCC2)n1,-4,17,15,0,-1,110,·
O=C(COc1cc(=O)n2c(n1)SCCC2)c1ccccc1,1,1,8,0,2,105,·
CCn1c(O)c(/C=N/NC(=O)c2ccncc2)c(=O)n(CC)c1=S,63*,9,-1,59*,2,97,-26
S=c1nc(-c2cc(Cl)ccc2Cl)[nH][nH]1,40,-3,20,57*,-2,102,-19
O=C(O)c1ccccc1SC1CC(=O)N(c2cccc3ccccc23)C1=O (configuration not stated),20,23,2,53*,·,100,47*
O=C(Oc1cc2oc(=O)c3c(c2cc1Cl)CCCC3)c1ccco1,120*,83*,-7,68*,-3,·,36
CCc1ccc(N2C(=O)C(Cl)=C(N3CCOCC3)C2=O)cc1,70,16,-12,68*,-2,105,12
Cc1cccc(CCNC(=O)C2CC(O)CN2C(=O)Nc2ccccc2)c1 (configuration not stated),·,·,·,·,·,100,·
CCN(CC)S(=O)(=O)c1cccc(NC(=O)COc2ncnc3sccc23)c1,-1,2,-4,0,3,96,·
CN1CCc2c(sc(/N=C/c3c[nH]c4ccccc34)c2C(N)=O)C1,14,15,-4,53*,46*,116,-42
O=C1OC(c2ccccc2)=N/C1=C\C=C\c1ccccc1[N+](=O)[O-],67,4,5,74*,2,99,32
Cc1cc(C)cc(NC(=S)NC2CC3CCC(C2)N3Cc2ccco2)c1 (configuration not stated),5,1,-6,-2,2,123,·
COC(=O)C1(Cc2ccc3c(c2)CCC3)Cc2ccc3c(c2C1=O)CCC3 (configuration not stated),·,·,·,·,·,134,·
S=C1Cc2ccccc2N1,10,-17,-8,51*,0,101,4
COc1ccc(CSCC(=O)Nc2ccccc2)cc1[N+](=O)[O-],·,·,4,·,1,119,·
COc1ccc2cc(C(N)=O)/c(=N\NC(=O)c3ccccc3)oc2c1,·,·,-7,·,14,91,·
Cc1[nH]c(=O)[nH]c(=O)c1S(=O)(=O)Nc1cccc(C(F)(F)F)c1,·,·,-9,·,1,101,·
N#Cc1c2c(c(Nc3ccccc3)n3c1nc1ccccc13)CCC2,70*,0,3,55*,77*,105,-2
Cc1ccc(Cn2c(=O)sc3ccccc3c2=O)cc1,-1,2,3,-2,-1,95,·
CC(C)Oc1ccc(C2CC(=O)N(c3ccccc3)C2=O)cc1 (configuration not stated),2,1,-2,3,-1,99,·
O=C(Oc1ccc2c3c(c(=O)oc2c1)CCCC3)c1cccs1,32,15,9,17,3,102,·
